From ChEMBL document CHEMBL3259682, “Synthesis, β-haematin inhibition, and in vitro antimalarial testing of isocryptolepine analogues: SAR study of indolo[3,2-c]quinolines with various substituents at C2, C6, and N11” (Bioorg Med Chem, 2014) come the findings set out here.

Data set [1] deals with Plasmodium falciparum. The data set can be described thus: Antimalarial activity against erythrocytic stage of chloroquine/pyrimethamine-resistant Plasmodium falciparum K1 after 48 hrs by [3H]-hypoxanthine incorporation assay. In kind it is functional, organism-based. The procedure, abridged: (§1)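 Chloroquine/pyrimethamine-resistant K1 and drug-susceptible NF54 P. falciparum were grown in hypoxanthine-free RPMI 1640 with HEPES, NaHCO₃, neomycin and Albumax, in human A⁺ erythrocytes at 2.5% haematocrit and 0.3% parasitaemia. DMSO stocks were 10 mg/mL, tested in eleven 3-fold dilutions under 4% CO₂/3% O₂/93% N₂. ³H-hypoxanthine was added at 48 h, then 24 h more before filter harvest. IC₅₀ is the mean of two assays; RI = K1/NF54 IC₅₀.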

The nature of data set [2]: Binding affinity to haematin assessed as inhibition of beta-haematin formation after 5 to 6 hrs by pyridine-ferrichrome-based method. In a few lines: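 Detergent (NP-40) mediated β-haematin formation assay, run manually. Compounds came from 20, 2 and 0.4 mM DMSO stocks, tested at 0–1000 µM final. Haematin was 100 µM final in 0.5 M acetate buffer, pH 4.8. Incubation was 5–6 h at 37 °C. Read-out used the pyridine-ferrichrome method with UV–vis absorbance. IC₅₀ came from sigmoidal dose–response fits.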

The nature of data set [3]: Resistance index, ratio of IC50 for chloroquine/pyrimethamine-resistant Plasmodium falciparum K1 to IC50 for erythrocytic stage of chloroquine-sensitive Plasmodium falciparum NF54. It counts as functional. The procedure, abridged: as §1
Data set [4] in a line: Selectivity index, ratio of IC50 for rat L6 cells to IC50 for erythrocytic stage of chloroquine-sensitive Plasmodium falciparum NF54. It counts as toxicity, cell-based. The conditions noted are these: read-out: Ratio IC50. The procedure, abridged:
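Selectivity index is the L6 cytotoxicity IC₅₀ divided by the NF54 antiplasmodial IC₅₀. Each IC₅₀ is the mean of two independent assays.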

The test system of data set [5] is Plasmodium falciparum. The data set can be described thus: Antimalarial activity against erythrocytic stage of chloroquine-sensitive Plasmodium falciparum NF54 after 48 hrs by [3H]-hypoxanthine incorporation assay. In kind it is functional, organism-based. The procedure, abridged: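 ³H-hypoxanthine incorporation against P. falciparum NF54. DMSO stocks at 10 mg/mL were added to cultures in hypoxanthine-free RPMI 1640 with HEPES, NaHCO₃, neomycin and Albumax, using human A⁺ red cells at 2.5% haematocrit and 0.3% parasitaemia. Eleven 3-fold serial dilutions were tested. Incubation was under 4% CO₂/3% O₂/93% N₂. ³H-hypoxanthine was added after 48 h, followed by a further 24 h. Cells were harvested onto glass-fibre filters. IC₅₀ is the mean of two independent assays.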

A short description of data set [6]: Selectivity index, ratio of IC50 for rat L6 cells to IC50 for chloroquine/pyrimethamine-resistant Plasmodium falciparum K1. The following applies: read-out: Ratio IC50. It counts as toxicity, cell-based.
Data set [7] concerns L6. The data set can be described thus: Cytotoxicity against rat L6 cells after 70 hrs by Alamar Blue assay. The following applies: L6, 70 h. In kind it is functional, cell-based. The procedure, abridged:
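Rat skeletal myoblast L6 cells, 4000 per well, in RPMI 1640 with 1% L-glutamine and 10% fetal bovine serum. Eleven 3-fold serial drug dilutions were tested. Alamar Blue was added for a final 2 h. Fluorescence was read at excitation 536 nm and emission 588 nm. IC₅₀ is the mean of two independent assays.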

Consider `NCCCNc1nc2ccc(Cl)cc2c2[nH]c3ccccc3c12`, for which the IC50 in data set [1] stood at 67.7 nM; in data set [2], 12400 nM; in data set [5], 6.2 nM; in data set [7], 1120 nM. In addition, the Ratio IC50 in data set [3] came to 10.9. Besides, the selectivity ratio worked out at 181 in data set [4] and 16.6 in data set [6].

Consider `COc1ccc2nc(NCCCNC(=O)Nc3ccccc3)c3c4ccccc4[nH]c3c2c1`, for which the IC50 was 19.6 nM in data set [1], 14800 nM in data set [2], 17.1 nM in data set [5] and 1520 nM in data set [7]. Further, the Ratio IC50 in data set [3] was found to be 1.1. Besides, the selectivity ratio in data set [4] was 88.8; in data set [6], 77.4.

For the compound `CC(CNC(=O)Nc1ccccc1)CNc1nc2ccc(Cl)cc2c2[nH]c3ccccc3c12` (configuration not stated), the half-maximal inhibitory concentration (IC50) in data set [1] turned out to be 17.5 nM; in data set [2] it was 14600 nM; in data set [5] it was 10.9 nM; in data set [7] it was 4110 nM. Besides, in data set [3], the Ratio IC50 was 1.6. For the same compound, the selectivity ratio in data set [4] amounted to 377; in data set [6], 235.

`S=C(NCCCNc1nc2ccccc2c2[nH]c3ccccc3c12)Nc1ccccc1`: the IC50 in data set [1] was found to be 49.3 nM; in data set [2], 18500 nM; in data set [5] it was 23.5 nM; in data set [7], 249 nM. The Ratio IC50 in data set [3] was found to be 2.1. For the same compound, the figures for the selectivity ratio in data set [4] and in data set [6] were 10.6 and 5.1, respectively.

Take `Cn1c2ccccc2c2c(NCCCN)nc3ccccc3c21`: the IC50 amounted to 85.4 nM in data set [1], 24200 nM in data set [2], 72.3 nM in data set [5] and 279 nM in data set [7]. Further, the Ratio IC50 in data set [3] was 1.2. The selectivity ratio in data set [4] is 3.9; in data set [6] it was 3.3.

On to `NCCCNc1nc2ccccc2c2[nH]c3ccccc3c12`, for which the IC50 in data set [1] was found to be 82.7 nM; in data set [2], 116000 nM; in data set [5] it was 13.7 nM; in data set [7] it was 627 nM. Moreover, in data set [3], the Ratio IC50 was 6. For the same compound, the selectivity ratio in data set [4] was 45.8; in data set [6] it was 7.6.

For `CN(C)CCCNc1nc2ccccc2c2[nH]c3ccccc3c12`, the IC50 in data set [1] stood at 25.1 nM; in data set [2] it was 83600 nM; in data set [5], 9.4 nM; in data set [7], 606 nM. The Ratio IC50 in data set [3] is 2.66. For the same compound, the selectivity ratio in data set [4] is 64.3; in data set [6], 24.1.

As to `Cc1ccc2nc(NCCCNC(=O)Nc3ccccc3)c3c4ccccc4[nH]c3c2c1`, the half-inhibitory concentration (IC50) in data set [1] stood at 42.5 nM; in data set [2], 17200 nM; in data set [5] it was 23.6 nM; in data set [7] it was 966 nM. For the same compound, the Ratio IC50 in data set [3] was found to be 1.8. Also, the results for the selectivity ratio in data set [4] and in data set [6] were 40.9 and 22.7, respectively.

`O=C(NCCCCCCNc1nc2ccccc2c2[nH]c3ccccc3c12)Nc1ccccc1`: the IC50 is 24.4 nM in data set [1], 16200 nM in data set [2], 22.1 nM in data set [5] and 862 nM in data set [7]. For the same compound, the Ratio IC50 in data set [3] is 1.1. Besides, the selectivity ratio in data set [4] worked out at 39; in data set [6], 35.3.

For `O=C(NCCCNc1nc2ccc(Br)cc2c2[nH]c3ccccc3c12)Nc1ccccc1`, the IC50 came out at 36.9 nM in data set [1], 13900 nM in data set [2], 22.5 nM in data set [5] and 1280 nM in data set [7]. The Ratio IC50 in data set [3] was found to be 1.6. The selectivity ratio amounted to 56.9 in data set [4] and 34.7 in data set [6].

With `O=C(NCCCNc1nc2ccc(Cl)cc2c2[nH]c3ccccc3c12)Nc1ccccc1`, the IC50 in data set [1] was determined as 50 nM; in data set [2] it was 14400 nM; in data set [5], 27 nM; in data set [7], 2570 nM. Also, the Ratio IC50 in data set [3] worked out at 1.9. In addition, the selectivity ratio in data set [4] stood at 95.1; in data set [6], 51.4.
